Compound activity (PubChem)
Compounds with a hit are over-represented: about 1.5% of the library has one in this group of screens.
C8 TRAIL sens: caspase-8 TRAIL sensitization. inhibition (viability loss, TRAIL sensitization), % at 10 µM. hit rate 1% among 360,000. AID 624354. NB7+C8 cells + TRAIL, ATPlite viability luminescence;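 active = compounds causing at least 50% loss of cell viability in the single-dose screen, relative to plate controls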
FLuc act counter: firefly luciferase counter-screen for stimulation assays; activation factor at 10 µM; ATPlite luciferase biochemical, luminescence, 10 min; 0 = ATP-free wells, 1 = DMSO control; 200,000 tested, under 10 active; AID 1027;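 active = luciferase activation factor, scaled between plate controls, of at least 2 with compound at 10 µM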
Target sequence (P08659 whole entry, looked up): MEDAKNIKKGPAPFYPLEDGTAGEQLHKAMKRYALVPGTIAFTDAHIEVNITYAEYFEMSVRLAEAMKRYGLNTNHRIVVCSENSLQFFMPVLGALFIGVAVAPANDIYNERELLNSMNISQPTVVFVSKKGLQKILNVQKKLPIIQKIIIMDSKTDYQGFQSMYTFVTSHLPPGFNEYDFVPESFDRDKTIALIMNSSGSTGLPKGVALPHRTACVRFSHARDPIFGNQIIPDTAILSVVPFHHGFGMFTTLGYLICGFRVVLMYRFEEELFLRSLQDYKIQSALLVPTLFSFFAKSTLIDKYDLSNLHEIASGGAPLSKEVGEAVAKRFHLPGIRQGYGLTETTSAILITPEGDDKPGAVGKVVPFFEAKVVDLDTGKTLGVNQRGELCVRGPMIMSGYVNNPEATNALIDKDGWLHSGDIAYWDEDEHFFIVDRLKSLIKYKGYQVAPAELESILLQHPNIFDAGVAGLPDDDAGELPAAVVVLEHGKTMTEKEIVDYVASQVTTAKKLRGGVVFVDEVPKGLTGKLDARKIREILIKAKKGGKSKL
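Assay system: Luciferase/luciferin detection reagent, cell-free biochemical luciferase assay / Also added: ATP substrate / Schedule: 10 min at ambient temperature / Measured by: luminescence measurement of luciferase light output / Benchmarks: low control with PBS replacing ATP, high control enzyme plus ATP without compound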
PPC-1+TRAIL kill: kills PPC-1 cancer cells in the presence of TRAIL | hit rate 0.41% among 220,000 | PPC-1 cells + TRAIL, ATPLite viability luminescence | cell killing (% activity), % at 4 µM or 5 µM;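 active = cell killing above 50% in the first pass at 4 µM, then a duplicate retest at 5 µM averaging 50% or more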;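 note: plate controls were cells with TRAIL plus DMSO for no effect and medium-only wells lacking cells for full effect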
FLuc inh counter: Photinus pyralis luciferase inhibition counter-screen; P08659; ATPLite firefly luciferase biochemical luminescence, 10 min; inhibition, % at 10 µM; hit rate 1.5% among 200,000;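 active = inhibition above about 50% when tested at 10 µM, limit read from the data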
* marks the source's active call; other numbers are inactive results; . = not tested or not shown.

SMILES | C8 TRAIL sens | FLuc act counter | PPC-1+TRAIL kill | FLuc inh counter
COC(=O)c1ccc(-c2ccc(/C=N/N3C(=O)C4C5C=CC(C6CC56)C4C3=O)o2)cc1 (centres undefined) | 11 | 1 | 55* | -3
Cc1cccc(CS(=O)(=O)c2ncc(Cl)c(C(=O)NCc3ccccc3)n2)c1 | -14 | . | . | .
CC(CCN1CCN(c2ccccn2)CC1)c1ccccc1 (centres undefined) | -3 | . | . | .
O=C(Nc1ccc(Cl)c([N+](=O)[O-])c1)c1ccc(NCCCN2CCOCC2)c([N+](=O)[O-])c1 | 56* | 1.1 | 12 | -11
CCCOc1ccc2nc(NC(=O)OC)[nH]c2c1 | . | 1 | 6 | 0
COc1ccc(S(=O)(=O)/N=C2\C=C(Nc3ccc(O)cc3)C(=O)c3ccccc32)cc1 | 96* | . | . | .
NC(=O)c1c(NC(=O)c2cccc(N3C(=O)CCC3=O)c2)sc2c1CCCCC2 | 83* | . | . | .
CC(/C=N/NC(=O)c1cc(-c2ccc(C)o2)[nH]n1)=C\c1ccccc1 | 7 | 1 | 3 | 2
O=C(COC(=O)c1ccc(Br)cc1)NCCc1ccccc1 | 29 | 1.1 | 16 | -9
COc1ccc(C(=O)N/C(=C/c2cccs2)c2nc3ccccc3[nH]2)cc1OC | -1 | 1 | -11 | -5
COc1ccc(N2CCN(C(=O)c3ccc(C)cc3Cl)CC2)cc1 | -4 | 1 | 26 | -4
CCOC(=O)c1cc2c(C)n(-c3ccc(OCC)cc3)c(C)c2ccc1=O | 10 | 1 | 18 | 0
Cc1ccc(NC(=O)c2cc(C)n(-c3ccccc3)c2C)cc1 | 93* | 0 | 77* | 95*
N/C(=N\OC(=O)c1ccc2c(c1)OCO2)c1cccc(Br)c1 | 0 | 0 | 7 | 96*
O=C(Nc1nnc(-c2ccccc2Cl)o1)c1ccco1 | 45 | 0.3 | 30 | 66*
O=C1/C(=C/c2cccs2)COc2ccccc21 | 14 | 0.3 | 8 | 71*
C/C(=N\OC(=O)c1ccc(Cl)cc1)c1nccs1 | -12 | 0.3 | -9 | 72*
CC(C)(C)CN1CCNC(=O)C1CC(=O)NCc1cccc(-n2cccn2)c1 (centres undefined) | 0 | 1 | 14 | 0
O=C(CCCCC(=O)NN=Cc1ccc2c(c1)CCC2)NN=Cc1ccc2c(c1)CCC2 | -3 | . | . | .
CCc1ccc(NC(=O)c2ccc3nc(N)sc3c2)cc1 | 10 | 0.7 | 9 | 28
COCCNc1nc(-c2cc3ccccc3o2)cs1 | 45 | 0.4 | 13 | 62*
Clc1ccc(-c2cccs2)nn1 | 1 | 1 | -2 | -3
O=C(c1ccncc1)N(Cc1cc2ccccc2[nH]c1=O)C1CCCCC1 | 76* | 1 | 12 | -4
CCn1cc(C(=O)N2CCOCC2)c(=O)c2cc(S(=O)(=O)N(C)C)ccc21 | -6 | 1.1 | 12 | -6
C[C@H]1CN=C(N(C)C)N1CC1CCC(C(C)(C)C)CC1 (some centres undefined) | 9 | . | . | .
SMILES | C8 TRAIL sens | FLuc act counter | PPC-1+TRAIL kill | FLuc inh counter
CCOc1ccc(N(C(=O)C2CCCO2)C2C=CS(=O)(=O)C2)cc1 (centres undefined) | -6 | 1.1 | 29 | -6
Cn1cc(Cl)c(C(=O)N/N=C/c2ccc3c4c(cccc24)CC3)n1 | 67* | . | . | .
C=C1C(=O)C23CCC4C(C)(C(=O)OC)CCCC4(C)C2CCC1(O)C3 (centres undefined) | 89* | . | . | .
Clc1ccccc1C1=Nn2c(nnc2-c2ccco2)SC1 | -12 | . | 4 | .
O=C(CSc1ccccn1)Nc1nonc1[N+](=O)[O-] | 54* | . | . | .
COc1ccccc1C1=CC(=O)C[C@H](c2ccc(Cl)cc2)C1 | 4 | . | . | .
c1ccc2[nH]c(NCc3ccc4c(c3)OCO4)nc2c1 | 14 | 0.2 | 49 | 82*
O=C1/C(=C/N(C(=O)c2ccco2)c2ccc(Br)cc2)Sc2ccccc21 | 57* | 0.2 | 15 | 83*
COc1ccc(C(=O)Nc2ccccc2C(=O)Nc2cc(C)ccn2)cc1 | 68* | . | . | .
CNC(=S)N/N=C/c1cccc(OCc2ccccc2F)c1 | 7 | 0.5 | 45 | 52*
Cc1cc2nc(-c3cccnc3SCC(=O)NCc3ccco3)[nH]c2cc1C | 61* | . | . | .
COc1cc(C(=O)Oc2ccccc2/C=N/NC(=O)c2ccc(C)c(Cl)c2)cc(OC)c1OC | 41 | 1 | 52* | -1
COc1ccc(-c2c(C#N)c(N)nc3c2c(=O)n(C)c(=O)n3C)cc1 | -2 | 1.1 | 11 | -8
CCOc1ccc2nc(/N=C/c3c(C)[nH]n(-c4ccc(C)cc4)c3=O)sc2c1 | 37 | 0.3 | 35 | 65*
Cn1cccc1C(=O)C(=O)Nc1ccc(Cl)cc1 | 29 | 0.4 | 31 | 62*
O=c1[nH]c(N/N=C\c2ccc3c(c2)OCO3)nc2ccccc12 | 52* | 0.2 | 44 | 76*
COc1ccc(NC(=O)CSc2nc(C)cc(C)n2)cc1 | -8 | 1 | 12 | -4
S=C1Nc2ccccc2CS1 | -11 | . | . | .
Cc1c(C(=O)NC2=NCCS2)oc2ccccc12 | 25 | 0.5 | 22 | 51*
COc1ccc(-c2cnnc(N/N=C/c3ccc(O)cc3)n2)cc1 | 11 | 0.3 | 41 | 73*
CC(=O)Nc1ccc(NC2=Nc3ccccc3N3C2=Nc2c(c(C)nn2-c2ccccc2)C3c2ccccc2)cc1 (centres undefined) | 72* | 1 | 16 | -3
Cc1nc(-c2ccccc2Cl)sc1C(=O)/C=C/N(C)C | 13 | 1 | 2 | 3
Cc1ccccc1C(=O)O/N=C(\N)c1cccc([N+](=O)[O-])c1 | 74* | 0.1 | 36 | 91*
O=C1c2cccc3cc([N+](=O)[O-])cc(c23)C(=O)N1CCN1CCCC1 | 59* | . | 25 | .
CC(C)n1cnc2c(NCc3ccccc3)cc(N[C@H](C)CO)cc21 | 60* | . | . | .
SMILES | C8 TRAIL sens | FLuc act counter | PPC-1+TRAIL kill | FLuc inh counter
CC(c1ccccc1)N1C(=O)c2cccnc2C1=O (centres undefined) | 0 | . | . | .
COc1ccc(N2CCN(C(=O)C(Cc3ccccc3)n3cccc3)CC2)cc1 (centres undefined) | -8 | 1.1 | 82* | -8
CCc1ccc(Nc2n[n+](-c3ccccc3)c(-c3ccc(N(CC)CC)cc3)s2)cc1 | 53* | . | . | .
CC1=CN2C(=N)/C(=C/c3ccco3)C(=O)N=C2S1 | 58* | 0.1 | 45 | 92*
O=C(Nc1ccc([N+](=O)[O-])cc1Cl)c1cc(Cl)ccc1O | 80* | . | . | .
Cn1c(CSc2ncccn2)nnc1SCC(=O)N1CCCc2ccccc21 | 5 | 1.1 | 6 | -9
O=C(Nc1ccc(C(=O)O)cc1)/C(=C\C=C\c1ccccc1)NC(=O)c1ccccc1Br | 50* | . | . | .
Cc1cccc(NC(=S)NC(=O)c2ccc(-c3ccccc3)cc2)n1 | 59* | . | . | .
